Hits are enriched below; roughly 27% of the tested compounds scored in any of these assays.
CYP2C19 activ – increases human CYP2C19 enzyme activity; recombinant CYP2C19, luciferin-H EGE luminescence; active compounds read high; 0 = fully inhibited enzyme, 1 = untreated enzyme; AID 1025; 96,000 tested, under 10 active; activation factor at 5 µM; P33261;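 active = activation factor of at least 2 at 5 µM in the primary screen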
CYP2C19 inhib – blocks human cytochrome P450 2C19; inhibition, % at 5 µM; 96,000 tested, 21% active; CYP2C19 Supersomes, luciferin-H EGE luminescence, 30 min; P33261;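 active = CYP2C19 inhibition above a set limit at 5 µM in the primary screen, cut at about 50% in these data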
CYP2C9 inhib – blocks human cytochrome P450 2C9; 96,000 tested, 20% active; P11712; CYP2C9 Supersomes, luciferin-H conversion, luminescence; inhibition, % at 5 µM;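 active = blocking of liver enzyme CYP2C9 beyond about 50% at 5 µM, limit read from the data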
Target sequence (P11712 whole entry, looked up): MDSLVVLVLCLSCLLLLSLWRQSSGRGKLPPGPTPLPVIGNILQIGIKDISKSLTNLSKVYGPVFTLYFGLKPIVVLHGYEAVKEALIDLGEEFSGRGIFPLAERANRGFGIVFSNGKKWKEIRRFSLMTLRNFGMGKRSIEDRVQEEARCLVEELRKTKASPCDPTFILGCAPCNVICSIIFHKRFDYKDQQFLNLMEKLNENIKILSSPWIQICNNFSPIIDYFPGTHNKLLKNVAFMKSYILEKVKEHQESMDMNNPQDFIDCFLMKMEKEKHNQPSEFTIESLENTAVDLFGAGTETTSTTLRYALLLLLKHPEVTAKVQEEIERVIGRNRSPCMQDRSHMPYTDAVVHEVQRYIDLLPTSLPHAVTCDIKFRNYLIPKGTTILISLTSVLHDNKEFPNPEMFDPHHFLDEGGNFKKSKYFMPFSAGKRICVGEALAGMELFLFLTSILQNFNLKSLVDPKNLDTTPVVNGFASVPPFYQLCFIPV
CYP2C9 activ – increases human cytochrome P450 2C9 activity; recombinant CYP2C9, luciferin-H conversion, luminescence; active compounds read high; factor 1 = untreated enzyme, 0 = blocked; activation factor at 5 µM; 96,000 tested, 1.4% active;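 active = activation factor of 2 or more for CYP2C9 at a 5 µM dose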
Cav3 T inh – blocks human Cav3.2 T-type calcium channel | O95180 | Cav3.2-expressing cells, Fluo-4 calcium fluorescence FDSS; active compounds read low | B-score at 10 µM | 100,000 tested, 4% active;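 active = single-dose well whose peak fluorescence ratio is a statistical outlier from its plate by either plate-standardised score or position-corrected B-score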
Rev-RRE block – inhibitors of HIV-1 Rev-RRE RNA interaction; P05866; Rev peptide-RRE RNA binding, FRET; inhibition, % at 8 µM; 97,000 tested, 0.79% active; AID 704;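 active = inhibition above the screen-wide mean plus 3 SD, cut at about 35% in these data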
Target sequence (P05866 whole entry, looked up): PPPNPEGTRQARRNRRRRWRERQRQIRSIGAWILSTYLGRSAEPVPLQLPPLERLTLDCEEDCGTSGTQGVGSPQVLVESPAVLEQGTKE
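Assay system: labelled RRE RNA duplex and labelled Rev peptide / Medium: HEPES pH 7.5 salt buffer with EDTA / Reagent: labelled Rev peptide / Schedule: 5 + 15 min at 25 °C / Signal: FRET, excitation 480 nm, emission 540 nm donor and 671 nm acceptor / Benchmarks: DMSO and neomycin B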
Each line names hits and unclear results; the compound was inactive in the other large screens.

COc1cccc(-n2ccnc2SCC(=O)NCc2ccccc2)c1	CYP2C19 inhib 96 (no result: Cav3 T inh)
CCn1c(CCNC(=O)c2cccs2)nnc1SCC(=O)Nc1nc(-c2ccccc2)cs1	Cav3 T inh -7.5 (no result: CYP2C19 activ, CYP2C19 inhib, CYP2C9 inhib, CYP2C9 activ)
COc1ccccc1NC(=O)N(C1CCCC1)C1CCN(C(C)=O)CC1	none
O=C(NCC(=O)N(Cc1ccccc1)C(C(=O)NC1CCCCC1)c1ccco1)c1ccco1 (stereo unspecified)	none (no result: CYP2C19 activ, CYP2C19 inhib, CYP2C9 inhib, CYP2C9 activ)
CCn1cc(C(=O)N2CC(C)CC(C)C2)c(=O)c2cc(S(=O)(=O)N3CCOCC3)ccc21 (stereo unspecified)	none
Cn1c(=O)c2c(SCc3ccccc3)nc(-c3ccco3)nc2n(C)c1=O	none (no result: Rev-RRE block)
Cc1ccc2c(Cl)cc(Cl)c(OCc3c(C)noc3C)c2n1	CYP2C19 inhib 67.1
O=C(CN(C(=O)CSc1nnc(COc2ccccc2)o1)c1ccc(F)cc1)NC1CCCCC1	none
CCCCC(=O)NC(c1ccc(OC)c(OC)c1)c1c(O)ccc2ccccc12 (stereo unspecified)	CYP2C19 inhib 63, CYP2C9 inhib 88
Cc1nccn1Cc1cccc2ccccc12	CYP2C19 inhib 51 (no result: Cav3 T inh)
O=C(NCSc1ccncn1)c1ccccc1	none
CCC1(C)Cc2c(sc3nnn(CC(=O)Nc4cccc5ccccc45)c(=O)c23)CO1 (stereo unspecified)	CYP2C9 inhib 60
COc1cc(-c2cc(N)n(S(=O)(=O)c3ccccc3)n2)cc(OC)c1OC	CYP2C19 inhib 95.8, CYP2C9 inhib 97.9
Cc1cccc(NC(=S)NC2CC3CCCC(C2)N3Cc2cccs2)c1 (stereo unspecified)	none
CS(=O)c1ccccc1COC(=O)Nc1ccc(Cl)cc1 (stereo unspecified)	CYP2C19 inhib 95
CCc1nnc(NS(=O)(=O)c2ccc(NC(=S)NC(=O)/C=C/c3ccc(C(C)C)cc3)cc2)s1	CYP2C9 inhib 76.6
N#Cc1nc(COc2ccccc2Cl)oc1NCc1ccco1	none
CCOC(=O)C1=C(C)N(C)C(C)=C(C(=O)OCC)C1c1cccnc1	CYP2C19 inhib 87, CYP2C9 inhib 84
COC(=O)c1ccc(C2c3c(n[nH]c3C)C(=O)N2c2ccc(C)cc2)cc1 (stereo unspecified)	CYP2C19 inhib 77, CYP2C9 inhib 63
C/C=C\C(=O)Nc1cccc(C2=NOC3(C2)C[C@@H](C(N)=O)N(C(=O)c2ccc(Cl)cc2)C3)c1 (stereo partly specified)	none (no result: CYP2C19 activ, CYP2C19 inhib, CYP2C9 inhib, CYP2C9 activ, Rev-RRE block)
CCOC(=O)Cc1csc(NC(=O)CCS(=O)(=O)Cc2ccccc2)n1	CYP2C9 inhib 53
COc1ccc(Cl)cc1NC(=S)N1CCN(c2ccccn2)CC1	CYP2C19 inhib 56, CYP2C9 activ 2.5
CCCCN(CC)Cc1ccc(CNC(=O)Nc2ccc(F)cc2)o1	none
C=CCOC(=O)CN1C(=O)c2ccccc2C1=O	CYP2C19 inhib 61 (no result: Rev-RRE block)
O=C(N[C@@H](c1ccccc1)[C@H](O)c1ccccc1)[C@@H]1CCCN1C(=O)OCc1ccccc1	none (no result: CYP2C19 activ, CYP2C19 inhib, CYP2C9 inhib, CYP2C9 activ, Rev-RRE block)
COc1ccc(S(=O)(=O)n2ccc(C(C)Oc3ccc(-c4ccccc4)c(F)c3)n2)cc1 (stereo unspecified)	CYP2C9 inhib 92
CC(C)CCNC(=O)C1CC(c2cccc(F)c2)=NO1 (stereo unspecified)	none (no result: CYP2C19 activ, CYP2C19 inhib, CYP2C9 inhib, CYP2C9 activ, Rev-RRE block)
CC(C)N(CCNS(=O)(=O)c1ccc(Cl)cc1)C(C)C	CYP2C9 inhib 54
c1cncc(-c2nnc(C3CCCCC3)o2)c1	none
CCOC(=O)CNC(=O)c1cc(C)oc1C	none
COc1ccccc1C1C=C(c2ccc(Cl)cc2)Nc2nc(N3C(=O)CCC3=O)nn21 (stereo unspecified)	none
Cc1cccc2cc(CN(Cc3ccco3)C(=O)NC3CCCCC3)c(=O)[nH]c12	CYP2C19 inhib 70, CYP2C9 inhib 74
CCN1C(=O)c2cccc3c(S(=O)(=O)NCc4ccccn4)ccc1c23	none
Cc1sc(CO)c(Sc2ccccc2)c1C(=O)O	none (no result: CYP2C19 activ, CYP2C19 inhib, CYP2C9 inhib, CYP2C9 activ, Cav3 T inh)
CCn1c(SCC(=O)Nc2ccccc2N2CCOCC2)nnc1-c1ccccc1O	none
COc1ccc(OC)c(NC(=O)CN(c2ccc(C)cc2)S(=O)(=O)c2c(C)noc2C)c1	none
CCOc1nc(Nc2cc(Cl)ccc2OC)nc(OCC)n1	none (no result: CYP2C19 activ, CYP2C19 inhib, CYP2C9 inhib, CYP2C9 activ)
Cc1ccc2cc(C(c3nnnn3C3CCCC3)N3CCN(c4ccc(F)cc4)CC3)c(=O)[nH]c2c1 (stereo unspecified)	Cav3 T inh -5.3 (no result: CYP2C19 activ, CYP2C19 inhib, CYP2C9 inhib, CYP2C9 activ)
CCOC(=O)c1ccc(N2C(=O)c3n[nH]c(C)c3C2c2ccc(OC)cc2OC)cc1 (stereo unspecified)	none (no result: CYP2C19 activ, CYP2C19 inhib, CYP2C9 inhib, CYP2C9 activ)
COc1ccccc1-n1c(CNC(=O)c2ccco2)nnc1SCC(=O)Nc1cc(C)ccc1C	CYP2C9 activ 2
COc1ccc(C2CC(c3c(Cl)cccc3Cl)n3nc(N)nc3N2)cc1 (stereo unspecified)	CYP2C19 inhib 62
C=CCn1c(SCc2ccc(F)cc2)nc2c1c(=O)[nH]c(=O)n2C	CYP2C19 inhib 57.5
C(=N\N(c1ccccc1)c1ccccc1)/c1ccc2c(c1)OCO2	CYP2C9 inhib 56
COC(=O)COc1ccc(S(=O)(=O)Nc2ccccc2SC)cc1	none (no result: CYP2C19 activ, CYP2C19 inhib, CYP2C9 inhib, CYP2C9 activ)
CC(NC(=O)COC(=O)c1ccco1)c1ccccc1 (stereo unspecified)	none
Cc1ccc2c(c1)N(C(=O)CSc1nncn1C)C(C)(C)c1ssc(=S)c1-2	CYP2C19 inhib 66.9
COc1cccc(NC(=O)C(=O)N/N=C/c2cc(C)n(-c3ccc(Cl)c(Cl)c3)c2C)c1	CYP2C19 inhib 57, Cav3 T inh -5.6
O=C(Nc1nccs1)c1ccc(Cl)c(S(=O)(=O)N2CCOCC2)c1	none
COc1ccccc1N1CCN(/N=C\c2ccc(C)o2)CC1	none
CN(C)c1ccc(C2C=C(c3ccc(Cl)cc3OC(F)F)Nc3ncnn32)cc1 (stereo unspecified)	CYP2C19 inhib 99, CYP2C9 inhib 94, Cav3 T inh -5.9 (no result: Rev-RRE block)
COCCCN1C(=O)C(O)=C(C(=O)c2ccco2)C1c1ccc(Br)cc1 (stereo unspecified)	none
Cc1cc(/C=C(\C#N)C(=O)NCc2ccco2)c(C)n1C1CCCC1	none
O=C(O)CSc1nc2ccc(Cl)cc2[nH]1	none
COc1ccc2c(c1)C(=O)[C@@H](O)[C@H](c1ccc(OC)c(Br)c1)O2	none (no result: CYP2C19 activ, CYP2C19 inhib, CYP2C9 inhib, CYP2C9 activ, Rev-RRE block)
Oc1ccc(Br)cc1CN1CCCCCCC1	CYP2C19 inhib 57
CCCN1C(=O)c2ccccc2NC1c1ccc(OC)cc1O (stereo unspecified)	CYP2C19 inhib 81
CCCCC1CCC(C(=O)Nc2ccccc2)CC1 (stereo unspecified)	none
CCN(CC)CC(=O)Nc1ccc(C)cc1Br	CYP2C9 inhib 62
O=C(O)c1cc([N+](=O)[O-])ccc1NCCCc1ccccc1	none (no result: CYP2C19 activ, CYP2C19 inhib, CYP2C9 inhib, CYP2C9 activ, Rev-RRE block)
Cc1ccc(CSc2nnc(-c3ccncc3)n2CC2CCCO2)cc1 (stereo unspecified)	CYP2C19 inhib 60
O=C(CN1CCN(Cc2ccc3c(c2)OCO3)CC1)N1CCc2[nH]c3ccccc3c2C1	none
Cc1nnc(N/N=C/c2cc([N+](=O)[O-])c(N3CCC(C)CC3)cc2N2CCC(C)CC2)n1N	Cav3 T inh -6.68
O=C(CSc1nc2ccccc2[nH]1)c1ccc2c(c1)OCO2	CYP2C19 inhib 92, CYP2C9 inhib 71
COc1cccc(C(=O)Nc2ccc(Cl)c(C(F)(F)F)c2)c1	CYP2C9 inhib 61.8, Cav3 T inh -5.09
